The results in this text go back to PubChem BioAssay AID488992 (Sanford-Burnham Center for Chemical Genomics, 2010).

SMILES strings stand for the structures. Active and inactive are the calls of the source.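 Rule for the calls: active = IC50 below 20 µM; inactive = the rest.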 Bounds are passed on as bounds.

Sequence of Apelin receptor (Homo sapiens) (P35414 whole entry, looked up, the tested form may be a part): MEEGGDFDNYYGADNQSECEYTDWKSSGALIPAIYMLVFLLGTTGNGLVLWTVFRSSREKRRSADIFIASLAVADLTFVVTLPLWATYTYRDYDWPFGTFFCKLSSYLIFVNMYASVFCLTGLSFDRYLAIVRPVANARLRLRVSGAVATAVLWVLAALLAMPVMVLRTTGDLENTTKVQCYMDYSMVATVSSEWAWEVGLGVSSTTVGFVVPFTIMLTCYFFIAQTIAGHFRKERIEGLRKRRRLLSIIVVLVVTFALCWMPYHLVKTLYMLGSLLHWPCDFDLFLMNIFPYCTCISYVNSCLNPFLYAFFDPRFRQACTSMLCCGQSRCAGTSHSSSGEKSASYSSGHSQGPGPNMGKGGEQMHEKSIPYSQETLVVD

The experiment deals with Apelin receptor (Homo sapiens) (UniProt P35414). The experiment is described as follows: APJ antagonists, beta-arrestin recruitment, SAR follow-up, cell-based, luminescence, set 3 (AID 488992). The conditions noted are these: CHO-K1 AGTRL-1 PathHunter beta-arrestin. The procedure, abridged:
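System: CHO-K1 cells with ProLink-tagged APJ and arrestin–enzyme-acceptor fusion. Also added: apelin-13, 10 nM final. Doses: test compounds as dose-response series. Times: overnight cell seeding, 90 min compound-agonist exposure at 25 °C. Measured by: luminescence from beta-gal complementation, read 60 min after detection reagent.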
Background: Arrestin recruitment assays detect the binding of arrestin to an activated receptor.
As for `Cc1ccnc(SCc2cc(=O)c(OC(=O)c3ccc([N+](=O)[O-])o3)co2)n1`, the IC50 was > 79 µM (inactive).
Take `O=C(Nc1ccc(CSc2ncccn2)cc1)c1ccccc1`: the IC50 is > 79 µM (inactive).
As for `COc1cc(CSc2nc(C)cc(C)n2)ccc1OC(=O)c1cccnc1`, the IC50 was > 79 µM (inactive).
Take `Cc1ccnc(SCc2cc(=O)c(OCc3ccc(Cl)c([N+](=O)[O-])c3)co2)n1`: the IC50 is > 79 µM (inactive).
To `Cc1ccnc(SCc2cc(=O)c(OC(=O)c3ccno3)co2)n1` belongs > 79 µM (inactive); to `CC(=O)Oc1coc(CSc2nccc(C)n2)cc1=O`, > 79 µM (inactive).
Under `COc1cc(CSc2nc(C)cc(C)n2)ccc1OC(=O)c1ccc([N+](=O)[O-])cc1` stands > 79 µM (inactive); under `COc1cc(CSc2nc(C)cc(C)n2)ccc1OC(=O)c1ccccc1`, > 79 µM (inactive).
Regarding `Cc1ccnc(SCc2cc(=O)c(OC(=O)C(C)(C)C)co2)n1`, the IC50 is > 79 µM (inactive).
Take `Cc1ccnc(SCc2cc(=O)c(OC(=O)C(C)C)co2)n1`: the IC50 is > 79 µM (inactive).

The IC50 is the concentration that inhibits the measured activity by half.
